Measurements from ChEMBL document CHEMBL4715736, “Identification of anticancer agents based on the thieno[2,3-b]pyridine and 1H-pyrazole molecular scaffolds” (2016).

Legend:
Assay type in all cases: functional
SNB-75 = test: Growth inhibition of human SNB-75 cells assessed as cell growth at 1 uM incubated for 48 hrs by sulforhodamine B assay relative to control; settings: read-out: Activity
BT-549 = test: Growth inhibition of human BT-549 cells assessed as cell growth at 0.1 uM incubated for 48 hrs by sulforhodamine B assay relative to control; settings: read-out: Activity
NCI-H322M [1] = test: Growth inhibition of human NCI-H322M cells assessed as cell growth at 0.01 uM incubated for 48 hrs by sulforhodamine B assay relative to control; settings: read-out: Activity
NCI-H226 = test: Growth inhibition of human NCI-H226 cells assessed as cell growth at 100 uM incubated for 48 hrs by sulforhodamine B assay relative to control; settings: read-out: Activity
HCT-116 = test: Growth inhibition of human HCT-116 cells incubated for 48 hrs by sulforhodamine B assay
Method in brief: (§1)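 NCI60 panel at the NCI Developmental Therapeutics Program. Only compounds active in the 10 µM screen went to dose-response testing. GI50, the concentration giving 50% of maximal inhibition of proliferation, and TGI, the concentration giving total growth inhibition, were derived from the dose-response curves.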

COLO 205 = test: Growth inhibition of human COLO 205 cells assessed as cell growth at 100 uM incubated for 48 hrs by sulforhodamine B assay relative to control; settings: read-out: Activity
Method in brief: (§2)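 NCI Developmental Therapeutics Program NCI60 panel. Compounds that were active in the 10 µM one-dose screen went on to dose–response testing. Growth at each concentration is expressed relative to untreated control (100%). GI50 (concentration giving 50% of maximal inhibition of proliferation) and TGI (concentration giving total growth inhibition) were derived from the curves.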

SK-MEL-2 = test: Growth inhibition of human SK-MEL-2 cells assessed as cell growth at 100 uM incubated for 48 hrs by sulforhodamine B assay relative to control; settings: read-out: Activity
U-251 = test: Growth inhibition of human U-251 cells assessed as cell growth at 0.01 uM incubated for 48 hrs by sulforhodamine B assay relative to control; settings: read-out: Activity
SF-295 = test: Growth inhibition of human SF-295 cells assessed as cell growth at 1 uM incubated for 48 hrs by sulforhodamine B assay relative to control; settings: read-out: Activity
MDA-MB-468 [2] = test: Growth inhibition of human MDA-MB-468 cells assessed as cell growth at 0.01 uM incubated for 48 hrs by sulforhodamine B assay relative to control; settings: read-out: Activity
SNB-19 [3] = test: Growth inhibition of human SNB-19 cells assessed as cell growth at 0.01 uM incubated for 48 hrs by sulforhodamine B assay relative to control; settings: read-out: Activity
SF-268 [4] = test: Growth inhibition of human SF-268 cells assessed as cell growth at 0.1 uM incubated for 48 hrs by sulforhodamine B assay relative to control; settings: read-out: Activity
A498 = test: Growth inhibition of human A498 cells assessed as cell growth at 0.1 uM incubated for 48 hrs by sulforhodamine B assay relative to control; settings: read-out: Activity; method in brief: as §2
LOX IMVI = test: Growth inhibition of human LOX IMVI cells incubated for 48 hrs by sulforhodamine B assay; method in brief: as §1
HCC 2998 = test: Growth inhibition of human HCC 2998 cells assessed as cell growth at 0.1 uM incubated for 48 hrs by sulforhodamine B assay relative to control; settings: read-out: Activity; method in brief: as §2
DU-145 [5] = test: Growth inhibition of human DU-145 cells assessed as cell growth at 0.1 uM incubated for 48 hrs by sulforhodamine B assay relative to control; settings: read-out: Activity; method in brief: as §2
SNB-19 [6] = test: Growth inhibition of human SNB-19 cells incubated for 48 hrs by sulforhodamine B assay
Method in brief: (§3)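 NCI DTP 60-line human tumour panel. Dose-response curves were run only for ligands active in the initial 10 µM screen. GI50 (concentration giving 50% of maximal inhibition of proliferation) and TGI (concentration giving total growth inhibition) were derived from these curves.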

OVCAR-4 [7] = test: Growth inhibition of human OVCAR-4 cells assessed as cell growth at 1 uM incubated for 48 hrs by sulforhodamine B assay relative to control; settings: read-out: Activity
MOLT-4 [8] = test: Growth inhibition of human MOLT-4 cells incubated for 48 hrs by sulforhodamine B assay; settings: for CC50: read-out: LC50 (the source's name); method in brief: as §1
SF-268 [9] = test: Growth inhibition of human SF-268 cells assessed as cell growth at 100 uM incubated for 48 hrs by sulforhodamine B assay relative to control; settings: read-out: Activity
NCI-H522 = test: Growth inhibition of human NCI-H522 cells assessed as cell growth at 1 uM incubated for 48 hrs by sulforhodamine B assay relative to control; settings: read-out: Activity
MOLT-4 [10] = test: Growth inhibition of human MOLT-4 cells assessed as cell growth at 1 uM incubated for 48 hrs by sulforhodamine B assay relative to control; settings: read-out: Activity
HCT-15 = test: Growth inhibition of human HCT-15 cells assessed as cell growth at 0.1 uM incubated for 48 hrs by sulforhodamine B assay relative to control; settings: read-out: Activity
MCF7 = test: Growth inhibition of human MCF7 cells assessed as cell growth at 100 uM incubated for 48 hrs by sulforhodamine B assay relative to control; settings: read-out: Activity
NCI-H322M [11] = test: Growth inhibition of human NCI-H322M cells incubated for 48 hrs by sulforhodamine B assay; settings: for CC50: read-out: LC50 (the source's name); method in brief: as §1
MDA-MB-468 [12] = test: Growth inhibition of human MDA-MB-468 cells assessed as cell growth at 0.1 uM incubated for 48 hrs by sulforhodamine B assay relative to control; settings: read-out: Activity
OVCAR-4 [13] = test: Growth inhibition of human OVCAR-4 cells assessed as cell growth at 100 uM incubated for 48 hrs by sulforhodamine B assay relative to control; settings: read-out: Activity
OVCAR-8 = test: Growth inhibition of human OVCAR-8 cells assessed as cell growth at 100 uM incubated for 48 hrs by sulforhodamine B assay relative to control; settings: read-out: Activity
DU-145 [14] = test: Growth inhibition of human DU-145 cells assessed as cell growth at 100 uM incubated for 48 hrs by sulforhodamine B assay relative to control; settings: read-out: Activity; method in brief: as §2
Hs-578T = test: Growth inhibition of human Hs-578T cells assessed as cell growth at 0.1 uM incubated for 48 hrs by sulforhodamine B assay relative to control; settings: read-out: Activity
NCI-H322M [15] = test: Growth inhibition of human NCI-H322M cells assessed as cell growth at 1 uM incubated for 48 hrs by sulforhodamine B assay relative to control; settings: read-out: Activity
RPMI-8226 = test: Growth inhibition of human RPMI-8226 cells assessed as cell growth at 0.1 uM incubated for 48 hrs by sulforhodamine B assay relative to control; settings: read-out: Activity
UACC-62 = test: Growth inhibition of human UACC-62 cells incubated for 48 hrs by sulforhodamine B assay; method in brief: as §3
NCI-H23 = test: Growth inhibition of human NCI-H23 cells assessed as cell growth at 100 uM incubated for 48 hrs by sulforhodamine B assay relative to control; settings: read-out: Activity
PC-3 = test: Growth inhibition of human PC-3 cells incubated for 48 hrs by sulforhodamine B assay; method in brief: as §3

**Q.** What does the source list for `CCc1ccccc1NC(=O)c1sc2nc3c(cc2c1N)C(=O)CCC3`?
**A.** growth at 1 µM (SNB-75): -8%; growth at 0.1 µM (BT-549): 101%; growth at 0.01 µM (NCI-H322M [1]): 97%; growth at 100 µM (NCI-H226): 18%; GI50 (HCT-116): 0.483 µM; LC50 (concentration killing 50% of cells) (HCT-116): > 100 µM; TGI (HCT-116): > 100 µM; growth at 100 µM (COLO 205): -72%; growth at 100 µM (SK-MEL-2): 7%; growth at 0.01 µM (U-251): 96%; growth at 1 µM (SF-295): 13%; growth at 0.01 µM (MDA-MB-468 [2]): 91%; growth at 0.01 µM (SNB-19 [3]): 91%; growth at 0.1 µM (SF-268 [4]): 93%; growth at 0.1 µM (A498): 72%; GI50 (LOX IMVI): 0.645 µM; LC50 (LOX IMVI): > 100 µM; TGI (LOX IMVI): > 100 µM; growth at 0.1 µM (HCC 2998): 96%; growth at 0.1 µM (DU-145 [5]): 103%; GI50 (SNB-19 [6]): 0.763 µM; LC50 (SNB-19 [6]): > 100 µM; TGI (SNB-19 [6]): > 100 µM; growth at 1 µM (OVCAR-4 [7]): 45%; GI50 (MOLT-4 [8]): 0.529 µM; TGI (MOLT-4 [8]): > 100 µM; CC50 (MOLT-4 [8]): > 100 µM; growth at 100 µM (SF-268 [9]): 12%; growth at 1 µM (NCI-H522): 34%; growth at 1 µM (MOLT-4 [10]): 66%; growth at 0.1 µM (HCT-15): 74%; growth at 100 µM (MCF7): 9%; TGI (NCI-H322M [11]): > 100 µM; CC50 (NCI-H322M [11]): > 100 µM; growth at 0.1 µM (MDA-MB-468 [12]): 75%; growth at 100 µM (OVCAR-4 [13]): 8%; growth at 100 µM (OVCAR-8): 10%; growth at 100 µM (DU-145 [14]): 2%; growth at 0.1 µM (Hs-578T): 80%; growth at 1 µM (NCI-H322M [15]): 40%; growth at 0.1 µM (RPMI-8226): 96%

**Q.** Which results are given for `CCc1cccc(C)c1NC(=O)c1sc2nc3c(cc2c1N)C(=O)CCC3`?
**A.** growth at 1 µM (SNB-75): -2%; GI50 (UACC-62): 0.556 µM; LC50 (UACC-62): > 100 µM; TGI (UACC-62): > 100 µM; growth at 0.01 µM (NCI-H322M [1]): 91%; growth at 100 µM (NCI-H226): 8%; GI50 (HCT-116): 0.471 µM; LC50 (concentration killing 50% of cells) (HCT-116): > 100 µM; TGI (HCT-116): > 100 µM; growth at 100 µM (COLO 205): -31%; growth at 0.01 µM (U-251): 94%; growth at 1 µM (SF-295): 5%; growth at 100 µM (NCI-H23): 14%; growth at 0.01 µM (MDA-MB-468 [2]): 91%; growth at 0.01 µM (SNB-19 [3]): 96%; growth at 0.1 µM (SF-268 [4]): 96%; growth at 0.1 µM (A498): 72%; GI50 (LOX IMVI): 0.724 µM; LC50 (LOX IMVI): > 100 µM; TGI (LOX IMVI): > 100 µM; growth at 0.1 µM (HCC 2998): 100%; growth at 0.1 µM (DU-145 [5]): 102%; GI50 (SNB-19 [6]): 0.87 µM; LC50 (SNB-19 [6]): > 100 µM; TGI (SNB-19 [6]): > 100 µM; GI50 (PC-3): 0.454 µM; TGI (PC-3): > 100 µM; CC50 (PC-3; read-out: LC50 (the source's name)): > 100 µM; growth at 1 µM (OVCAR-4 [7]): 39%; GI50 (MOLT-4 [8]): 2.42 µM; TGI (MOLT-4 [8]): ≥ 100 µM; CC50 (MOLT-4 [8]): > 100 µM; growth at 100 µM (SF-268 [9]): 5%; growth at 1 µM (MOLT-4 [10]): 67%; growth at 0.1 µM (HCT-15): 92%; growth at 100 µM (MCF7): -1%; TGI (NCI-H322M [11]): > 100 µM; CC50 (NCI-H322M [11]): > 100 µM; growth at 0.1 µM (MDA-MB-468 [12]): 91%; growth at 100 µM (OVCAR-4 [13]): 10%; growth at 100 µM (OVCAR-8): -2%; growth at 100 µM (DU-145 [14]): 9%; growth at 0.1 µM (Hs-578T): 90%; growth at 1 µM (NCI-H322M [15]): 42%; growth at 0.1 µM (RPMI-8226): 102%
